One test concerns Influenza A virus. Briefly: Antiviral activity against VSV-G pseudotyped Influenza A virus infected in human SupT1 cells after 48 hrs by firefly luciferase reporter gene assay. Format: functional, organism-based. The note with it: SUP-T1, 48 h.
In test [1] the test system is Human immunodeficiency virus 1. Briefly: Antiviral activity against VSV-G pseudotyped HIV1 infected in human SupT1 cells after 48 hrs by firefly luciferase reporter gene assay. Type of test: functional, organism-based. The conditions noted are these: Human immunodeficiency virus 1, SUP-T1, 48 h. The method in brief: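 293T cells (2 × 105) cotransfected with 0.6 μg pNL-Luc-E−-Vpu− and 0.4 μg pHIT/G. Supernatant harvested at 48 h, 0.45 μm filtered, capsid p24 quantified by antigen-capture ELISA. SupT1 cells infected at MOI 1, 37 °C, 48 h, with compound at several concentrations, each in triplicate. Efavirenz as control. Inhibition measured by firefly luciferase; IC50 calculated from it.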
In general terms: A reporter such as luciferase makes a cellular process visible.

The test system of another test is BGC-823. The test can be described thus: Cytotoxicity against human BGC823 cells assessed as reduction in cell viability after 96 hrs by MTT assay. The conditions noted are these: BGC-823, 96 h. Format: cell-based. The method in brief:
(§1)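 MTT assay. Cells were grown in RPMI 1640 with 10% FBS, penicillin and streptomycin at 37 °C under 5% CO2, then seeded at 1200 cells/well. Compounds were added after 24 h at 10−4 to 10−8 M (five concentrations, final DMSO 0.1% v/v) and incubated 96 h. Absorbance was read at 570 nm. Paclitaxel was the positive control, with triplicates per concentration; IC50 was calculated from these.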
(In general: Tetrazolium assays rely on reduction of a dye to a coloured formazan, in cell work by metabolically active cells.)

For the next test, the system named is NCI-H460. The test can be described thus: Cytotoxicity against human NCI-H460 cells assessed as reduction in cell viability after 96 hrs by MTT assay. Format: cell-based. The note with it: NCI-H460, 96 h. In a few lines: as §1
Another test deals with HepG2. Briefly: Cytotoxicity against human HepG2 cells assessed as reduction in cell viability after 96 hrs by MTT assay. Format: cell-based. The note with it: HepG2, 96 h. The method in brief: as §1

Usually IC50 stands for the midpoint of a concentration-inhibition curve. `CC(=O)C[C@H]1OCc2cc(O)c3c(c21)O[C@]1(C3)[C@H](C)CC[C@H]2C(C)(C)[C@H](O)CC[C@@]21C` had a half-inhibitory concentration (IC50) with Influenza A virus of 12.4 to 23.4 µM. The same measure, in the same setting: then `NC(=O)c1ncn([C@@H]2O[C@H](CO)[C@@H](O)[C@H]2O)n1` [RIBAVIRIN], with 0.002 µM.

Take `CC(=O)O[C@@H]1CC[C@@]2(C)[C@@H](CC[C@@H](C)[C@]23Cc2c(O)cc(CO)c(C=O)c2O3)C1(C)C`: the concentration for half-maximal inhibition (IC50) in test [1] was in the range of 15.6 to 20.5 µM.

As for `Cc1cc(O)c2c(c1C=O)O[C@]1(C2)[C@H](C)CC[C@H]2C(C)(C)[C@H](O)CC[C@@]21C`, the IC50 in the test with BGC-823 was 21.9 µM; in test [1], 15.6 to 20.5 µM; with NCI-H460 it was 15.8 µM; in the test with HepG2 it was 18.4 µM. As to `CC(=O)O[C@H]1C(=O)[C@@]2(C)[C@H]([C@H](OC(=O)c3ccccc3)[C@]3(O)C[C@H](OC(=O)[C@H](O)[C@@H](NC(=O)c4ccccc4)c4ccccc4)C(C)=C1C3(C)C)[C@]1(OC(C)=O)CO[C@@H]1C[C@@H]2O` [PACLITAXEL], the concentration for half-maximal inhibition (IC50) with BGC-823 amounted to 0.0008 µM; in the test on NCI-H460, 0.001 µM; with HepG2, 0.0063 µM. For `CC(=O)O[C@@H]1CC[C@@]2(C)[C@@H](CC[C@@H](C)[C@]23Cc2c(O)cc(C)c(C=O)c2O3)C1(C)C`, the IC50 is 15.6 to 20.5 µM in test [1], 12.4 to 23.4 µM in the test with Influenza A virus and 24.7 µM with HepG2. As for `C=C1CC[C@H]2C(C)(C)[C@H](O)CC[C@]2(C)[C@@]12Cc1c(O)cc(COC(C)=O)c(C=O)c1O2`, the half-maximal inhibitory concentration (IC50) in test [1] was in the range of 15.6 to 20.5 µM. In the test with Influenza A virus, `CC(=O)/C=C/c1c(CO)cc(O)c2c1O[C@]1(C2)[C@H](C)CC[C@H]2C(C)(C)[C@H](O)CC[C@@]21C` yielded an IC50 of 12.4 to 23.4 µM.

In the test on Influenza A virus, `CC(=O)O[C@@H]1CC[C@@]2(C)[C@@H](CC[C@@H](C)[C@]23Cc2c(O)cc4c(c2O3)COC4=O)C1(C)C` registered an IC50 of 12.4 to 23.4 µM. Take `CC(=O)C[C@@H]1OCc2cc(O)c3c(c21)O[C@]1(C3)[C@H](C)CC[C@H]2C(C)(C)[C@H](O)CC[C@@]21C`: the IC50 was 15.6 to 20.5 µM in test [1], 12.4 to 23.4 µM with Influenza A virus and 24.6 µM in the test with HepG2.
